Source: ChEMBL document CHEMBL1177726, “Amphiphilic amide nitrones: a new class of protective agents acting as modifiers of mitochondrial metabolism” (J Med Chem, 2010)
In brackets after ≈: the same amount, converted by molar mass. Activity calls are given as the source filed them. The calls are words filed in the database; no cut-off is given here.

Key:
Rattus norvegicus [1] = species on record: Rattus norvegicus; experiment: Inhibition of water soluble peroxide formation in Sprague-Dawley rat forebrain mitochondria at 0.8 uM after 30 mins by FOX assay; type: functional
How it was run: (§1)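 Rat forebrain mitochondria respired on 6 mM glutamate/malate with nitrone at 37.5 C for 30 min, then were put on ice and homogenized in H2SO4. The supernatant was mixed with FeSO4, xylenol orange and sorbitol at 0.07 M H2SO4, held 30 min at 25 C in the dark, and read at 570 nm. Mean ± SEM of at least four independent preparations.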

[2] = Inhibition of peroxynitrite-induced cell death in Sprague-Dawley rat primary mixed cortical cells at 10 uM after 24 hrs by trypan blue absorbance assay; type: functional
How it was run: (§2)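 Mixed cortical cultures from E15 rat embryos were exposed for 24 h to H2O2, peroxynitrite or doxorubicin (200 μM), with nitrone (10 μM) added at the same time. Cell death was measured by trypan blue absorbance at 590 nm and expressed as % inhibition. Mean ± SEM, N = 10; ANOVA with Bonferroni t test against vehicle.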

Rotifers [3] = experiment: Protection against doxorubicin-induced toxicity in Rotifers assessed as viability at 10 uM after 24 hrs; type: functional, Rotifera
How it was run: (§3)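 Individually housed Philodina rotifers were exposed for 24 h to H2O2 or doxorubicin (200 μM), with nitrone (10 μM) added at the same time. Read-out was % viable animals. Vehicle controls came from the same stock culture and were run in parallel. Mean ± SEM, N = 10; ANOVA with Bonferroni t test.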

Rattus norvegicus [4] = species on record: Rattus norvegicus; experiment: Inhibition of rotenone-induced electron leakage in Sprague-Dawley rat forebrain mitochondria assessed as NBT reduction at 0.8 uM after 30 mins; type: functional
How it was run: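 Forebrain mitochondria from 3-month-old rats, in Tris-KCl phosphate medium at pH 7.4, respired on 6 mM glutamate and 6 mM malate at 37.5 C with nitrone for 30 min. NBT reduction was run with 3 μM rotenone and 3 mM azide, and the formazan was then extracted and measured. Mean ± SEM of at least four independent preparations.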

Rattus norvegicus [5] = species on record: Rattus norvegicus; experiment: Inhibition of water soluble peroxide formation in Sprague-Dawley rat forebrain mitochondria at 0.4 uM after 30 mins by FOX assay; type: functional; how it was run: as §1
Rattus norvegicus [6] = species on record: Rattus norvegicus; experiment: Induction of Electron transport protein complex 1 in Sprague-Dawley rat cortical mitochondria assessed as reduction of ferric cyanide at 10 uM after 30 mins in presence of EPBNAH
Rattus norvegicus [7] = species on record: Rattus norvegicus; experiment: Induction of Electron transport protein complex 1 in Sprague-Dawley rat cortical mitochondria assessed as reduction of ferric cyanide at 10 uM after 30 mins
How it was run: (§4)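 Submitochondrial particles from rat cortical mitochondria were preincubated 30 min with nitrone (10 μM), dopamine, or both. Ferricyanide reduction was then followed from the 440 minus 490 nm difference in the presence of antimycin A and azide at 37.5 C, as a read-out of iron-sulfur cluster N2 activity. Activity is given as nmol/mg protein/min, mean ± SEM, N = 10.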

Rattus norvegicus [8] = species on record: Rattus norvegicus; experiment: Induction of Electron transport protein complex 1 in Sprague-Dawley rat cortical mitochondria assessed as reduction of ferric cyanide at 10 uM after 30 mins in presence of dopamine; how it was run: as §4
[9] = Solubility in water; type: physicochemical
[10] = Inhibition of hydrogen peroxide-induced cell death in Sprague-Dawley rat primary mixed cortical cells at 10 uM after 24 hrs by trypan blue absorbance assay; type: functional; how it was run: as §2
Rotifers [11] = experiment: Protection against hydrogen peroxide-induced toxicity in Rotifers assessed as viability at 10 uM after 24 hrs; type: functional, Rotifera; how it was run: as §3
Rotifers [12] = experiment: Inhibition of water soluble peroxide formation in Rotifers cultures; type: functional, organism-based; conditions: Rotifera; TDE = time-dependent effect
[13] = Inhibition of doxorubicin-induced cell death in Sprague-Dawley rat primary mixed cortical cells at 10 uM after 24 hrs by trypan blue absorbance assay; type: functional; how it was run: as §2
[14] = Critical micellar concentration of the compound; type: physicochemical
How it was run: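 Nitrone solutions in ultrapure water were measured at 25 C by the Wilhelmy plate method with a tensiometer. The cmc was taken as the breakpoint of the plot of surface tension against log concentration.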

[15] = Lipophilicity, log K in methanol-water mixture by HPLC; type: physicochemical
How it was run: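 Nitrones in methanol (1.0 mg/mL) were run by reverse-phase C18 HPLC, eluted with MeOH/water from 9:1 to 7:3 v/v at 0.8 mL/min. Retention values were extrapolated to 100% aqueous to give log k'W.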

[16] = Antioxidant activity assessed as ABTS radical scavenging activity assessed as burstlike formation of intensely green colored ABTS radical measured for 30 mins; type: functional
How it was run: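 Fenton-initiated ABTS cation radical formation: water, ABTS (1 mM stock), FeSO4 (0.5 mM stock), test compound (1 mM stock in DMSO), reaction started with H2O2 (10 mM stock). Absorbance read at 420 nm every minute over 30 min. Controls got DMSO vehicle, 10% final. Scavenging is seen as suppression of time-dependent radical formation.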

[17] = Antioxidant activity assessed as reduction of ABTS radical measured for 30 mins; type: functional
How it was run: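 ABTS cation radical at 105 μM final, test compound at 0.5 mM final, DMSO vehicle at 2.5% final in controls. The reaction is started by adding the nitrone, and loss of radical is followed at 420 nm every minute for 30 min. Results are reduced ABTS•+ per 30 min as mean ± SEM, N = 10, compared with vehicle by ANOVA with Bonferroni t test.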

Rattus norvegicus [18] = species on record: Rattus norvegicus; experiment: Restoration of FCCP-induced decrease of mitochondrial membrane potential in Sprague-Dawley rat forebrain mitochondria at 0.8 uM treated 15 mins before FCCP challenge measured after 30 mins by rhodamine 123 fluorescence assay; type: functional
How it was run: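 Rat forebrain mitochondria respired on 6 mM glutamate/malate at 37.5 C with nitrone. FCCP (0.2 μM) was added at 15 min to partly collapse the potential, and rhodamine 123 fluorescence quenching was recorded directly at 30 min. Potential was calculated by the Scaduto and Grotyohann method. Mean ± SEM of at least four preparations.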

| solubility [9] | logKw [15] | SMILES | inhibition (Rattus norvegicus [1]) | inhibition at 10 µM [2] | Activity (Rotifers [3]) | inhibition (Rattus norvegicus [4]) | inhibition (Rattus norvegicus [5]) | Activity (Rattus norvegicus [6]) | Activity (Rattus norvegicus [7]) | Activity (Rattus norvegicus [8]) | inhibition at 10 µM [10] | Activity (Rotifers [11]) | inhibition (Rotifers [12]) | inhibition at 10 µM [13] | CMC [14] | Activity [16] | Activity [17] | Activity (Rattus norvegicus [18]) |
| --- | --- | --- | --- | --- | --- | --- | --- | --- | --- | --- | --- | --- | --- | --- | --- | --- | --- | --- |
| 515 mg/mL (≈ 749 mM) | – | CCCCCCCC(=O)NCC(C)(C)/[N+]([O-])=C/c1ccc(CNC(=O)[C@H](O)[C@H](O)[C@H](O[C@@H]2O[C@H](CO)[C@H](O)[C@H](O)[C@H]2O)[C@@H](O)CO)cc1 | 20% | 61% | 85.8% | Active | 10% | 19 nmol/mg/min | 116 nmol/mg/min | 79 nmol/mg/min | 81% | 83% | tde | 82% | – | – | – | – |
| – | – | CC(C)(CNC(=O)CCC(F)(F)C(F)(F)C(F)(F)C(F)(F)C(F)(F)C(F)(F)F)/[N+]([O-])=C/c1ccc(CNC(=O)[C@H](O)[C@H](O)[C@H](O[C@@H]2O[C@H](CO)[C@H](O)[C@H](O)[C@H]2O)[C@@H](O)CO)cc1 | – | 40.1% | 30.6% | – | – | – | – | – | 63.4% | 40.6% | – | 34.9% | 0.213 mM | – | – | – |
| – | 1.62 | CC(C)(C)/[N+]([O-])=C/c1ccccc1 | – | 20.6% | 18.7% | – | – | 13 nmol/mg/min | 107 nmol/mg/min | 60 nmol/mg/min | 25% | 25.6% | – | 24.2% | – | – | – | – |
| 270 mg/mL (≈ 289 mM) | 4.71 | CC(C)(CNC(=O)[C@H](O)[C@H](O)[C@H](O[C@@H]1O[C@H](CO)[C@H](O)[C@H](O)[C@H]1O)[C@@H](O)CO)/[N+]([O-])=C/c1ccc(CNC(=O)CCC(F)(F)C(F)(F)C(F)(F)C(F)(F)C(F)(F)C(F)(F)F)cc1 | – | 30.3% | 46.7% | – | – | – | – | – | 42.6% | 30.1% | – | 32.8% | 0.18 mM | 90.7 nmol | 42.6 nmol | – |
| 530 mg/mL (≈ 771 mM) | 2.86 | CCCCCCCC(=O)NCc1ccc(/C=[N+](\[O-])C(C)(C)CNC(=O)[C@H](O)[C@H](O)[C@H](O[C@@H]2O[C@H](CO)[C@H](O)[C@H](O)[C@H]2O)[C@@H](O)CO)cc1 | 80% | 90.1% | 96.5% | Active | – | 31 nmol/mg/min | 124 nmol/mg/min | 110 nmol/mg/min | 93% | 87.6% | tde | 93% | – | 96.8 nmol | 49.1 nmol | Active |
